Source: PubChem (The Scripps Research Institute Molecular Screening Center)
An excerpt weighted towards active compounds, which were near 1.8% of everything screened.
mABHD4 FP = ABHD4 (mouse) inhibition, primary FP screen | Q8VD66 | purified mABHD4, FP-Rh probe fluorescence polarization | inhibition, % at 8.92 µM | 370,000 compounds, 0.54% hits | AID 720543;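 active = inhibition exceeding the mean over every tested compound plus 3 SD, cut at about 30% in these data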;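 note: 0% = plate median of compound wells and 100% = S159A mutant with DMSO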
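Doses – 8.92 µM, single dose · Material – wild-type mouse ABHD4 protein · Replication – single well per compound (singlicate) · Measure – percent inhibition of probe binding, normalized to plate controls · Schedule – 45 min compound pre-incubation plus 60 min probe step, 25 °C · Detection – fluorescence polarization with parallel and perpendicular emission, 525/598 nm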
DDE Tn7 FP inh = disrupts Tn7 cyclic peptide binding to fibrin D-Dimer-E complex | P02675 | FP displacement of FITC-Tn7 peptide from fibrin DD(E); 0% = median of compound wells per plate | inhibition, % at 8.3 µM | 370,000 compounds, 0.13% hits | AID 720508;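 active = inhibition above the mean of compounds falling within the control limits plus 3 SD of them, cut at about 14% in these data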;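 note: 0% = plate median of compound wells and 100% = 10 µM Aha-Tn7 peptide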
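system = human fibrin DD(E) protein | quantity = DD(E) 2 µM final | medium = Tris/NaCl/CaCl2 buffer, pH 7.8 | also added = labelled Tn7 tracer, 0.1 µM | compound dosing = single point at 8.3 µM | timing = compound with protein 10 min, then 3 h after probe, room temperature | signal = FP measurement | benchmarks = Aha-Tn7 high control | repeats = one replicate per compound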
HTRA1 inhibitor = HTRA1 (human) protease inhibition. Q92743. recombinant HTRA1, FP-rhodamine activity-based probe, fluorescence polarization. inhibition, % at 5.96 µM. 340,000 compounds, 0.5% hits; in the data active = inhibition above about 36%;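 note: 0% = enzyme with DMSO and 100% = wells lacking enzyme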
Target sequence (Q92743 whole entry, looked up): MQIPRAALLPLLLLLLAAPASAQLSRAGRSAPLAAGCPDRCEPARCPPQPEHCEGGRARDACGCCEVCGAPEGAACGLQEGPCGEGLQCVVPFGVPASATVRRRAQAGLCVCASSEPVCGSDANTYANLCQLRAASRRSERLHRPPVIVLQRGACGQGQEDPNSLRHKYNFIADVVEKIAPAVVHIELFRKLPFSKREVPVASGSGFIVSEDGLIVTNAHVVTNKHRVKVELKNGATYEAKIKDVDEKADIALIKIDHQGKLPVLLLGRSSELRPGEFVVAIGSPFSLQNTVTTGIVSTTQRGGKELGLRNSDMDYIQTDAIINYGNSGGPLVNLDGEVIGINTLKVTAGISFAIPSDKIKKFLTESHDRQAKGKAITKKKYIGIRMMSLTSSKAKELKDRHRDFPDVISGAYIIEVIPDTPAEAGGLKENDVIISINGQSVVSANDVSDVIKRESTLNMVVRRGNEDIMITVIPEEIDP
SIAE primary = inhibitors of human sialic acid acetylesterase SIAE; Q9HAT2; SIAE FP-Rh probe binding, fluorescence polarization; inhibition, % at 9.66 µM; 370,000 compounds, 0.69% hits; AID 1053197;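 active = inhibition above a cutoff: mean of compounds within the control limits plus 3 SD of those, cut at about 17% in these data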;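 note: 0% = plate median of compound wells and 100% = probe without SIAE protein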
TCR CD3 inh = inhibitors of human TCR-CD3 interaction | TAMRA-labeled TCR probe fluorescence, biochemical | inhibition, % at 9.4 µM | 360,000 compounds, 0.37% hits; in the data active = inhibition above about 19%;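 note: recombinant mutant TCR 2C K166C tagged with TAMRA read by polarization; 0% = receptor in buffer alone and 100% = receptor with positive control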
DDE Tn6 FP inh = DD(E)-Tn6 binding inhibition, primary FP screen. Fibrin DD(E) TRITC-Tn6 fluorescence polarization displacement. 370,000 compounds, 0.21% hits. inhibition, % at 8.3 µM. AID 720509. P02675;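 active = inhibition above a per-campaign cutoff: mean of compounds within control limits plus 3 SD, cut at about 15% in these data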;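 note: 0% = median of all compound wells on the plate and 100% = blocking peptide control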
DDE Tn6 FP ctr = counter-screen for inhibitors of Tn6 peptide binding to fibrin DD(E); shares compounds with DDE Tn6 FP inh; TRITC-Tn6 fluorescence polarization displacement; 0% = median of compound wells, not DMSO; inhibition, % at 8.3 µM; 680 compounds, 2% hits; AID 720621;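 active = inhibition above the mean of test compounds lying between the control limits plus 3 SD of those, cut at about 14% in these data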;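 note: 0% = median of compound wells and 100% = wells with Aha-Tn7 blocking peptide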
Tn6 DDE conf = DD(E)-Tn6 binding inhibition, FP confirmation | shares compounds with DDE Tn6 FP inh | inhibition, % at 8.3 µM | FP displacement of TRITC-Tn6 peptide from DD(E); 0% = per-plate median of test wells | 680 compounds, 10% hits;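 active = inhibition above the mean of compounds lying within the control limits plus 3 SD, cut at about 16% in these data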;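 note: 100% = high control wells holding a competing inhibitor peptide at 10 µM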
* marks the source's active call; other numbers are inactive results.

`CCOC(=O)[C@]12CCCC3=C1N(CCC3)C(=O)[C@@H](CC(=O)NCCCCc1ccccc1)C2` gave mABHD4 FP 5, DDE Tn7 FP inh -6, SIAE primary 6 and DDE Tn6 FP inh 1.
`CCOc1ccc(CCNC(=O)c2cc3sc(Cl)cc3n2C)cc1OCC` gave mABHD4 FP 27, DDE Tn7 FP inh 5, HTRA1 inhibitor 3, SIAE primary 6, TCR CD3 inh 5, DDE Tn6 FP inh 34*, DDE Tn6 FP ctr 8 and Tn6 DDE conf 4.
`Nc1c(SCCC(=O)O)ccc2c1C(=O)c1ccccc1C2=O` gave mABHD4 FP -7, DDE Tn7 FP inh 2, HTRA1 inhibitor -4, SIAE primary -30, TCR CD3 inh 17, DDE Tn6 FP inh 50*, DDE Tn6 FP ctr 6 and Tn6 DDE conf 27*.
Screening CCCc1c(C)c2cc(C)ccc2[nH]c1=O returned mABHD4 FP -1, DDE Tn7 FP inh 1, HTRA1 inhibitor -2, SIAE primary 2, TCR CD3 inh 1, DDE Tn6 FP inh 18*, DDE Tn6 FP ctr -1 and Tn6 DDE conf -5.
COc1ccc(C2=Nn3c(nnc3-c3ccncc3)SC2)cc1OC was read as mABHD4 FP 8, DDE Tn7 FP inh -4, HTRA1 inhibitor -2, SIAE primary 1, TCR CD3 inh 3, DDE Tn6 FP inh 19*, DDE Tn6 FP ctr -2 and Tn6 DDE conf -6.
For O=C(NCc1ccccc1)C(C1CC1)n1c(=O)c(-c2ccco2)nc2ccccc21 (stereo not drawn) the results were mABHD4 FP 3, DDE Tn7 FP inh -1, SIAE primary -4, TCR CD3 inh -4 and DDE Tn6 FP inh 2.
For Cc1nc2ccccc2n1-c1nc(-c2ccco2)cc(C(F)(F)F)n1 the results were mABHD4 FP -3, DDE Tn7 FP inh 0, HTRA1 inhibitor -5, SIAE primary 5, TCR CD3 inh 6, DDE Tn6 FP inh 18*, DDE Tn6 FP ctr -3 and Tn6 DDE conf -5.
`Cc1cccn2c(=O)c3cc(C#N)c(=N)n(CCCN4CCOCC4)c3nc12` gave mABHD4 FP -7, DDE Tn7 FP inh -1, HTRA1 inhibitor 3, SIAE primary 4, TCR CD3 inh -12 and DDE Tn6 FP inh 6.
CCC(=O)Nc1ccc(NC(=O)CSc2nnc(-c3ccc(O)cc3)n2CC2CCCO2)cc1 (stereo not drawn) was read as mABHD4 FP -2, DDE Tn7 FP inh 1, HTRA1 inhibitor -5, SIAE primary 4, TCR CD3 inh 3, DDE Tn6 FP inh 20*, DDE Tn6 FP ctr 1 and Tn6 DDE conf 1.
For c1ccc(Nc2ccccc2Nc2ccccn2)nc1 the results were mABHD4 FP 8, DDE Tn7 FP inh 10, HTRA1 inhibitor 5, SIAE primary 4, TCR CD3 inh 6, DDE Tn6 FP inh 16*, DDE Tn6 FP ctr -3 and Tn6 DDE conf -5.
Cc1cc(Sc2nc(NC(C)(C)C)nc(N3CCOCC3)n2)nc(Cl)n1 was read as mABHD4 FP 0, DDE Tn7 FP inh 0, HTRA1 inhibitor 2, SIAE primary 15, TCR CD3 inh 6, DDE Tn6 FP inh 17*, DDE Tn6 FP ctr 5 and Tn6 DDE conf -1.
Cc1cc(Br)ccc1SCC(=O)OCC(=O)NCc1ccco1 was read as mABHD4 FP 0, DDE Tn7 FP inh 1, HTRA1 inhibitor -4, SIAE primary -2, TCR CD3 inh 7, DDE Tn6 FP inh 15*, DDE Tn6 FP ctr 0 and Tn6 DDE conf -1.
Screening CCCCC1(C)NC(=O)N(CC(=O)Nc2ccc(Cl)cc2C)C1=O (stereo not drawn) returned mABHD4 FP 4, DDE Tn7 FP inh -3, HTRA1 inhibitor 1, SIAE primary -5, TCR CD3 inh -6 and DDE Tn6 FP inh -2.
Screening Cc1ccc(C(CNS(=O)(=O)c2ccc([N+](=O)[O-])cc2)N2CCN(C)CC2)cc1 (stereo not drawn) returned mABHD4 FP 7, DDE Tn7 FP inh 4, HTRA1 inhibitor 2, SIAE primary 0, TCR CD3 inh 12 and DDE Tn6 FP inh 3.
CCC(=O)c1ccc(Oc2nc3c(c(=O)n(C)c(=O)n3C)n2CC)cc1 was read as mABHD4 FP 6, DDE Tn7 FP inh -3, HTRA1 inhibitor -13, SIAE primary 3, TCR CD3 inh 12 and DDE Tn6 FP inh 0.
`COc1cccc(-c2nc(NC(C)(C)C)c3ccccc3n2)c1O` gave mABHD4 FP 11, DDE Tn7 FP inh 3, HTRA1 inhibitor -13, SIAE primary 15, TCR CD3 inh -3 and DDE Tn6 FP inh 3.
`Cc1ccccc1NC(=S)NCc1ccc2c(c1)cc(C)n2C` gave mABHD4 FP 16, DDE Tn7 FP inh 9, HTRA1 inhibitor 0, SIAE primary 11, TCR CD3 inh 6, DDE Tn6 FP inh 20*, DDE Tn6 FP ctr 3 and Tn6 DDE conf -5.
O=C(Nc1ccc(F)c(F)c1)c1ccc(-n2cncn2)c([N+](=O)[O-])c1 was read as mABHD4 FP -1, DDE Tn7 FP inh -6, HTRA1 inhibitor -15, SIAE primary 4, TCR CD3 inh 11 and DDE Tn6 FP inh 2.
Screening C[C@@H]1NC(=O)[C@H]2C[C@@]3(c4ccccc4)c4ccccc4N[C@H]3N2C1=O returned mABHD4 FP 0, DDE Tn7 FP inh -1, SIAE primary 3 and DDE Tn6 FP inh -11.
Screening NC(=O)C1CCN(c2oc(/C=C/c3ccc(F)cc3)nc2S(=O)(=O)c2ccccc2)CC1 returned mABHD4 FP 8, DDE Tn7 FP inh 6, HTRA1 inhibitor 2, SIAE primary 0, TCR CD3 inh -8 and DDE Tn6 FP inh 0.
`CCC(C)NC(=O)c1csc2c1CCCCC2` (stereo not drawn) gave mABHD4 FP 1, DDE Tn7 FP inh 4, HTRA1 inhibitor 5, SIAE primary 5, TCR CD3 inh -3, DDE Tn6 FP inh 19*, DDE Tn6 FP ctr 1 and Tn6 DDE conf 2.
For Cc1sc2nc(COC(=O)CNC(=O)c3ccc(F)cc3Cl)[nH]c(=O)c2c1C the results were mABHD4 FP -1, DDE Tn7 FP inh -4, SIAE primary 4 and DDE Tn6 FP inh 0.
Screening COC(=O)c1cc(C(=O)OCC(=O)NC2CCCCCCC2)cc([N+](=O)[O-])c1 returned mABHD4 FP 0, DDE Tn7 FP inh 4, HTRA1 inhibitor -1, SIAE primary -2, TCR CD3 inh 2, DDE Tn6 FP inh 17*, DDE Tn6 FP ctr 9 and Tn6 DDE conf 5.
